Experimental data reported in ChEMBL document CHEMBL3044622, “Effectiveness and mode of action of phosphonate inhibitors of plant glutamine synthetase” (Pest Manag Sci, 2010).

What was measured:
[1] = biological target: T1, Glutamine synthetase, chloroplastic (Zea mays) (UniProt P25462); assay: Inhibition of Zea mays cv. Jeff (maize) leaf glutamine synthetase using L-glutamate as substrate assessed as inorganic phosphate production at 1 mM after 20 min by malachite green assay relative to control
T1 sequence (whole entry): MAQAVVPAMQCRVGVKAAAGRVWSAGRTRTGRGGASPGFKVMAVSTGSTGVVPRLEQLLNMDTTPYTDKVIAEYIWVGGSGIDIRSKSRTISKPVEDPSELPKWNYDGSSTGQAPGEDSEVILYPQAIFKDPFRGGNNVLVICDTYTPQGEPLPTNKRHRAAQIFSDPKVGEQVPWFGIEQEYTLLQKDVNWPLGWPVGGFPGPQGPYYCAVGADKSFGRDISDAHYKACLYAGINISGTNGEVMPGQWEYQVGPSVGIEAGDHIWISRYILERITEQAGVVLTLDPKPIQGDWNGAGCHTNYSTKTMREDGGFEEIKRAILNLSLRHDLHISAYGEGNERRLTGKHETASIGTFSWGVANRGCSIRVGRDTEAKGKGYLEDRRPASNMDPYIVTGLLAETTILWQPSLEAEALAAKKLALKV

[2] = biological target: T2, Glutamine synthetase, chloroplastic (Zea mays, UniProt P25462); assay: Inhibition of Zea mays cv. Jeff (maize) leaf glutamine synthetase using L-glutamate as substrate assessed as inorganic phosphate production after 20 min by malachite green assay relative to control
T2 sequence (P25462 whole entry): T1 sequence (whole entry)
Method in brief: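 GS purified from three-leaf-stage maize seedling leaves by ammonium sulfate, DEAE-Sephacel, Reactive Blue flow-through and Mono-Q steps. Inhibitor adjusted to pH 7.4 with KOH, 0.001–5 mM; IC50 by probit method.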

[3] = biological target: T2, Glutamine synthetase, chloroplastic; assay: Non-competitive inhibition of Zea mays cv. Jeff( maize) leaf glutamine synthetase using L-glutamate as substrate Lineweaver-Burk plot analysis
[4] = biological target: T2, Glutamine synthetase, chloroplastic; assay: Un-competitive inhibition of Zea mays cv. Jeff (maize) leaf glutamine synthetase using ATP as substrate Lineweaver-Burk plot analysis
Method in brief: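 With purified maize leaf GS in the biosynthetic assay (Pi by malachite green, 35 °C), ATP was varied at seven levels from 0.2 to 1 mM with L-glutamate fixed at 50 mM. Four inhibitor levels, 0.5- to 3-fold the I50, each at least in triplicate. Lineweaver–Burk plots were used, and Ki came from Dixon replots. Values are means ± SEM.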

Compound | inhibition [1] | IC50 [2] | Ki [3] | Ki [4]
COc1cccc(C(N)P(=O)(O)O)c1OC (centres undefined) | -1.2% | – | – | –
NC(c1cccc(Cl)c1)P(=O)(O)O (centres undefined) | 8.1% | – | – | –
NC(c1cccc(F)c1)P(=O)(O)O (centres undefined) | 7.9% | – | – | –
NC(c1ccccc1)P(=O)(O)O (centres undefined) | 13.6% | – | – | –
O=P(O)(O)C(O)c1c(Cl)cccc1Cl (centres undefined) | 10.7% | – | – | –
O=P(O)(O)C(O)c1ccc(Cl)c(Cl)c1 (centres undefined) | 14.6% | – | – | –
O=P(O)(O)C(O)c1ccc(Cl)cc1 (centres undefined) | 8.3% | – | – | –
O=P(O)(O)C(O)c1cccc(Cl)c1 (centres undefined) | 12.3% | – | – | –
O=P(O)(O)C(Nc1cccc(Cl)c1Cl)P(=O)(O)O [2,3-DICHLOROPHENYLAMINOMETHYLENEBISPHOSPHONIC ACID] | 84.9% | 12.8 µM | – | –
O=P(O)(O)C(Nc1ccc(Cl)cc1Cl)P(=O)(O)O [2,4-DICHLOROPHENYLAMINOMETHYLENEBISPHOSPHONIC ACID] | 79.7% | 21.2 µM | – | –
O=P(O)(O)C(Nc1cc(Cl)ccc1Cl)P(=O)(O)O [2,5-DICHLOROPHENYLAMINOMETHYLENEBISPHOSPHONIC ACID] | 79.1% | 39.2 µM | – | –
O=P(O)(O)C(Nc1c(Cl)cccc1Cl)P(=O)(O)O [2,6-DICHLOROPHENYLAMINOMETHYLENEBISPHOSPHONIC ACID] | 81.1% | 15 µM | – | –
O=P(O)(O)C(Nc1ccc(Cl)c(Cl)c1)P(=O)(O)O [3,4-DICHLOROPHENYLAMINOMETHYLENEBISPHOSPHONIC ACID] | 73.8% | 31.9 µM | – | –
Cc1cc(C)cc(NC(P(=O)(O)O)P(=O)(O)O)c1 [3,5-DIMETHYLPHENYLAMINOMETHYLENEBISPHOSPHONIC ACID] | 67.5% | 56 µM | 53 µM | 55 µM
O=P(O)(O)C(O)c1cccc(Cl)c1Cl (centres undefined) [(2,3-DICHLOROPHENYL)(HYDROXY)METHYLPHOSPHONIC ACID] | 47.2% | 1160 µM | – | –
O=P(O)(O)C(O)c1ccc(Cl)cc1Cl (centres undefined) [(2,4-DICHLOROPHENYL)(HYDROXY)METHYLPHOSPHONIC ACID] | 31.9% | 4830 µM | – | –
O=P(O)(O)C(O)c1ccccc1Cl (centres undefined) [(2-CHLOROPHENYL)(HYDROXY)METHYLPHOSPHONIC ACID] | 27% | 6610 µM | – | –
O=P(O)(O)C(Nc1cc(Cl)cc(Cl)c1)P(=O)(O)O [(3,5-DICHLOROPHENYLAMINO)METHYLENEDIPHOSPHONIC ACID] | 86.3% | 7.6 µM | 7.2 µM | 6.4 µM
O=P(O)(O)C(Nc1ccc(Cl)cc1)P(=O)(O)O [(4-CHLOROPHENYLAMINO)METHYLENEDIPHOSPHONIC ACID] | 79.1% | 21 µM | – | –
NC(c1cccc(Cl)c1Cl)P(=O)(O)O (centres undefined) [AMINO(2,3-DICHLOROPHENYL)METHYLPHOSPHONIC ACID] | 47.7% | 1050 µM | – | –
NC(c1ccc(Cl)cc1Cl)P(=O)(O)O (centres undefined) [AMINO(2,4-DICHLOROPHENYL)METHYLPHOSPHONIC ACID] | 40.7% | 2610 µM | – | –
NC(c1ccccc1Br)P(=O)(O)O (centres undefined) [AMINO(2-BROMOPHENYL)METHYLPHOSPHONIC ACID] | 42.5% | 4100 µM | – | –
NC(c1ccccc1Cl)P(=O)(O)O (centres undefined) [AMINO(2-CHLOROPHENYL)METHYLPHOSPHONIC ACID] | 36.3% | 5810 µM | – | –
NC(c1ccccc1F)P(=O)(O)O (centres undefined) [AMINO(2-FLUOROPHENYL)METHYLPHOSPHONIC ACID] | 26.7% | 10100 µM | – | –
